According to ChEMBL document CHEMBL1141363, “Synthesis and evaluation of novel heterocyclic MMP inhibitors” (Bioorg Med Chem Lett, 2007):

What was measured:
[1] = molecular target: T1, Interstitial collagenase (Homo sapiens, UniProt P03956); experiment: Inhibition of MMP1
T1 sequence (P03956 whole entry): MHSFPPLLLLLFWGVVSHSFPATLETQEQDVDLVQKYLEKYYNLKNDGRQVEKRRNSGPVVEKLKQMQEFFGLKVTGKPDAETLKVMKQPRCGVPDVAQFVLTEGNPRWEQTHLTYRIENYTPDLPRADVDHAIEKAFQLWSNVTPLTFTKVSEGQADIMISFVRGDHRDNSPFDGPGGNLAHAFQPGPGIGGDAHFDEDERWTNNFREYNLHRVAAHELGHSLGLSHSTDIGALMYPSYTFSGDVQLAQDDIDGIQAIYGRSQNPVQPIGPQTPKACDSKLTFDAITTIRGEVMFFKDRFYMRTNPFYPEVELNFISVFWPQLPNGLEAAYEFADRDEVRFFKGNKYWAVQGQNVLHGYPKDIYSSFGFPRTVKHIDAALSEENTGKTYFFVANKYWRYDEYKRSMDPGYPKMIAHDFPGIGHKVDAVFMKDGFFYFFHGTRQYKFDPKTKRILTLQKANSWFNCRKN
Outline: (§1)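 Catalytic domains used at final levels of 85 nM (MMP-1), 24 nM (MMP-2), 18 nM (MMP-9) and 84 nM (MMP-12). Each enzyme was premixed with compound (serial 1:2 dilutions, 150 to 1.2) for 30 min at 37 °C. Substrate was added in 50 mM Hepes with 5 mM CaCl2 and 0.05% w/w Brij-35, pH 7.5, then incubated 30 min. Fluorescence read at ex 328/em 393 nm over 45 min, every 50 s.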

[2] = molecular target: 72 kDa type IV collagenase (Homo sapiens, UniProt P08253); experiment: Inhibition of MMP2; outline: as §1
Chain of 72 kDa type IV collagenase (P08253 whole entry): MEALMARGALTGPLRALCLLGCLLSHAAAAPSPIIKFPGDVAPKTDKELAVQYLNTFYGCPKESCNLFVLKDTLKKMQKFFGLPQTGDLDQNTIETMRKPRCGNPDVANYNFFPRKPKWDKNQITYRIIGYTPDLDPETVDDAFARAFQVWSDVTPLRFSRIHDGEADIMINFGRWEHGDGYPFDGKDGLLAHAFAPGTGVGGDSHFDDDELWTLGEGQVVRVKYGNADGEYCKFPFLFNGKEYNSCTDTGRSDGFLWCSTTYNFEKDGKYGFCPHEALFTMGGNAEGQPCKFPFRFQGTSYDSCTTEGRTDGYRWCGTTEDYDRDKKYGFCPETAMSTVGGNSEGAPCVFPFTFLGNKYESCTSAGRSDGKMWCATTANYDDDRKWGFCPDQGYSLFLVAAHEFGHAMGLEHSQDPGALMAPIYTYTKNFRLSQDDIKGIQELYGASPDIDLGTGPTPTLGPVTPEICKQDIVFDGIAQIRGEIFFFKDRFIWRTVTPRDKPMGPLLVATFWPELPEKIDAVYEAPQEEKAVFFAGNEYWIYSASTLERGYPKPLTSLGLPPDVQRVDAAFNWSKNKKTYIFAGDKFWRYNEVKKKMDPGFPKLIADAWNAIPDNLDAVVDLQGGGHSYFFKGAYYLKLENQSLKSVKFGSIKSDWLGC

[3] = molecular target: Matrix metalloproteinase-9 (Homo sapiens, UniProt P14780); experiment: Inhibition of MMP9; outline: as §1
Chain of Matrix metalloproteinase-9 (P14780 whole entry): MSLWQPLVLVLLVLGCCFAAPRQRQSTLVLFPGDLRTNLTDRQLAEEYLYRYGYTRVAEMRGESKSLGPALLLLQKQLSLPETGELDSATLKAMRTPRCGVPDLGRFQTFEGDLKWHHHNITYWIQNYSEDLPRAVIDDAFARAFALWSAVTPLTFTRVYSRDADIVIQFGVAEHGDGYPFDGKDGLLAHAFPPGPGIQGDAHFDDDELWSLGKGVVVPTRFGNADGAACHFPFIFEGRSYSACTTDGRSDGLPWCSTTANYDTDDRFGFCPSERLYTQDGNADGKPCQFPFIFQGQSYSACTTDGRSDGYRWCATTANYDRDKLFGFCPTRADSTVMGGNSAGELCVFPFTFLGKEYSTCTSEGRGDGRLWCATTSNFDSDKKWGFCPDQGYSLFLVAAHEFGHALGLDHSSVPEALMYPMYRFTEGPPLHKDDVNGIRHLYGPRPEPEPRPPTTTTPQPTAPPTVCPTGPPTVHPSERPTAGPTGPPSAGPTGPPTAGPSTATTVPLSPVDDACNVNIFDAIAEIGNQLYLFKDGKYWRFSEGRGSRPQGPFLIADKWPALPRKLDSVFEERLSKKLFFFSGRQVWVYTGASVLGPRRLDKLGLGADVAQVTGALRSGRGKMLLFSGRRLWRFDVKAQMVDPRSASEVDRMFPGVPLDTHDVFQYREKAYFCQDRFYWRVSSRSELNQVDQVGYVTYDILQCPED

[4] = molecular target: Macrophage metalloelastase (Homo sapiens, UniProt P39900); experiment: Inhibition of MMP12; outline: as §1
Chain of Macrophage metalloelastase (P39900 whole entry): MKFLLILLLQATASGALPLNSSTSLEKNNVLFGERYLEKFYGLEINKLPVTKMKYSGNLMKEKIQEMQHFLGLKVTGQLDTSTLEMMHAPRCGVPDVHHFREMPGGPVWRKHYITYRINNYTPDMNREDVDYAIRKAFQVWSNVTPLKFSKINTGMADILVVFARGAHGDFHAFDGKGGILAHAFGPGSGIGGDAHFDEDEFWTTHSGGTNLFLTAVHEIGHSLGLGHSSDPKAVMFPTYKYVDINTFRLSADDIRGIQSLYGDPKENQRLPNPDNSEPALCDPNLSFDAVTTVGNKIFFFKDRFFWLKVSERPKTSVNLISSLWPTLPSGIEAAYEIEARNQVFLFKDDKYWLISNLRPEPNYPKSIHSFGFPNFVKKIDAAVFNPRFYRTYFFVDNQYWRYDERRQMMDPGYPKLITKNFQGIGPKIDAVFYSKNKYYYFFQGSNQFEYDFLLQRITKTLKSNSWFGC

## O=C(OCc1c(F)cc(F)cc1F)c1cccc(=O)[nH]1
[1]
  IC50: 16 µM
[2]
  IC50: 39 µM
[3]
  IC50: 33 µM
[4]
  IC50: 31 µM

## O=C(Oc1ccc2ccccc2c1)c1cccc(=O)[nH]1
[1]
  IC50: 75 µM
[2]
  IC50: 125 µM
[3]
  IC50: 103 µM
[4]
  IC50: 97 µM

## O=C(OCc1ccccc1F)c1cccc(=O)[nH]1
[1]
  IC50: 64 µM
[2]
  IC50: 71 µM
[3]
  IC50: 76 µM
[4]
  IC50: 68 µM

## O=C(OCc1ccccc1)c1cccc(S)n1
[1]
  IC50: 101 µM
[2]
  IC50: 85 µM
[3]
  IC50: 88 µM
[4]
  IC50: 82 µM

## O=C(OCc1cccc(C(F)(F)F)c1)c1cccc(=S)[nH]1
[1]
  IC50: 134 µM
[2]
  IC50: 110 µM
[3]
  IC50: 126 µM
[4]
  IC50: 134 µM

## COc1ccc(COC(=O)c2cccc(=O)[nH]2)cc1
[1]
  IC50: 99 µM
[2]
  IC50: 110 µM
[3]
  IC50: 100 µM
[4]
  IC50: 105 µM

## COc1cccc(COC(=O)c2cccc(S)n2)c1
[1]
  IC50: 86 µM
[2]
  IC50: 90 µM
[3]
  IC50: 93 µM
[4]
  IC50: 78 µM

## O=C(OCc1cccc(F)c1)c1cccc(=O)[nH]1
[1]
  IC50: 28 µM
[2]
  IC50: 70 µM
[3]
  IC50: 50 µM
[4]
  IC50: 16 µM

## CC#CCOC(=O)c1cccc(=O)[nH]1
[1]
  IC50: 50 µM
[2]
  IC50: 70 µM
[3]
  IC50: 68 µM
[4]
  IC50: 71 µM

## O=C(OCc1ccccc1Br)c1cccc(S)n1
[1]
  IC50: > 150 µM
[2]
  IC50: 108 µM
[3]
  IC50: > 150 µM
[4]
  IC50: > 150 µM

## CC(C)OC(=O)c1cccc(S)n1
[1]
  IC50: 121 µM
[2]
  IC50: > 150 µM
[3]
  IC50: 132 µM
[4]
  IC50: 146 µM

## O=C(OCc1cc(F)ccc1F)c1cccc(=O)[nH]1
[1]
  IC50: 70 µM
[2]
  IC50: 70 µM
[3]
  IC50: 85 µM
[4]
  IC50: 100 µM

## O=C(OCc1cc(F)cc(F)c1)c1cccc(=O)[nH]1
[1]
  IC50: 41 µM
[2]
  IC50: 69 µM
[3]
  IC50: 71 µM
[4]
  IC50: 20 µM

## COc1ccc(COC(=O)c2cccc(S)n2)cc1
[1]
  IC50: 108 µM
[2]
  IC50: 91 µM
[3]
  IC50: 95 µM
[4]
  IC50: 96 µM

## O=C(OCc1ccc(F)cc1)c1cccc(=O)[nH]1
[1]
  IC50: 23 µM
[2]
  IC50: 71 µM
[3]
  IC50: 3 µM
[4]
  IC50: 65 µM

## O=C(Oc1cccs1)c1cccc(=O)[nH]1
[1]
  IC50: 56 µM
[2]
  IC50: 73 µM
[3]
  IC50: 70 µM
[4]
  IC50: 65 µM

## O=C(OCCOc1ccccc1)c1cccc(=O)[nH]1
[1]
  IC50: 59 µM
[2]
  IC50: > 150 µM
[3]
  IC50: 127 µM
[4]
  IC50: 79 µM

## O=C(OCc1ccc(Br)cc1)c1cccc(=O)[nH]1
[1]
  IC50: 81 µM
[2]
  IC50: 107 µM
[3]
  IC50: 114 µM
[4]
  IC50: 105 µM

## O=C(Oc1cccc2ccccc12)c1cccc(=S)[nH]1
[1]
  IC50: > 150 µM
[2]
  IC50: 98 µM
[3]
  IC50: > 150 µM
[4]
  IC50: > 150 µM

## Cc1ccc(COC(=O)c2cccc(=O)[nH]2)cc1
[1]
  IC50: 65 µM
[2]
  IC50: 73 µM
[3]
  IC50: 68 µM
[4]
  IC50: 69 µM

## C(=C\c1ccccc1)/Cn1nnc(Cc2cccnc2)n1
[1]
  IC50: > 150 µM
[2]
  IC50: > 150 µM
[3]
  IC50: > 150 µM
[4]
  IC50: > 150 µM

## O=C(OCc1cccc(-c2ccccc2)c1)c1cccc(=O)[nH]1
[1]
  IC50: 42 µM
[2]
  IC50: 33 µM
[3]
  IC50: > 150 µM
[4]
  IC50: 99 µM

## c1ccc(CCCn2cc(C3=NCCO3)nn2)cc1
[1]
  IC50: > 150 µM
[2]
  IC50: > 150 µM
[3]
  IC50: > 150 µM
[4]
  IC50: > 150 µM

## O=C(Oc1ccco1)c1cccc(=O)[nH]1
[1]
  IC50: 46 µM
[2]
  IC50: 111 µM
[3]
  IC50: 90 µM
[4]
  IC50: 76 µM

## CCCCCOC(=O)c1cccc(=O)[nH]1
[1]
  IC50: 50 µM
[2]
  IC50: 103 µM
[3]
  IC50: 66 µM
[4]
  IC50: 68 µM

## O=C(OCc1ccccc1Cl)c1cccc(=O)[nH]1
[1]
  IC50: 51 µM
[2]
  IC50: 69 µM
[3]
  IC50: 81 µM
[4]
  IC50: 68 µM

## C1=C(n2cc(C3=NCCO3)nn2)CCCC1
[1]
  IC50: > 150 µM
[2]
  IC50: > 150 µM
[3]
  IC50: > 150 µM
[4]
  IC50: > 150 µM

## O=C(OCc1ccc2c(c1)OCO2)c1cccc(=O)[nH]1
[1]
  IC50: 128 µM
[2]
  IC50: 107 µM
[3]
  IC50: 114 µM
[4]
  IC50: 105 µM

## O=C(Oc1ccc2ccccc2c1)c1cccc(S)n1
[1]
  IC50: 99 µM
[2]
  IC50: 100 µM
[3]
  IC50: 119 µM
[4]
  IC50: 101 µM

## O=C(OCc1cc(F)c(F)cc1F)c1cccc(=O)[nH]1
[1]
  IC50: 30 µM
[2]
  IC50: 86 µM
[3]
  IC50: 67 µM
[4]
  IC50: 56 µM

## O=C(Oc1ccsc1)c1cccc(S)n1
[1]
  IC50: 108 µM
[2]
  IC50: 77 µM
[3]
  IC50: 90 µM
[4]
  IC50: 93 µM

## O=C(OCc1cccc(C(F)(F)F)c1)c1cccc(=O)[nH]1
[1]
  IC50: 28 µM
[2]
  IC50: > 150 µM
[3]
  IC50: > 150 µM
[4]
  IC50: 82 µM

## C(=C\c1ccccc1)/Cn1cc(C2=NCCO2)nn1
[1]
  IC50: > 150 µM
[2]
  IC50: 149 µM
[3]
  IC50: > 150 µM
[4]
  IC50: 61 µM

## O=C(OC1CCCCC1)c1cccc(S)n1
[1]
  IC50: 102 µM
[2]
  IC50: 73 µM
[3]
  IC50: 91 µM
[4]
  IC50: 87 µM

## O=C(OCc1cc(F)c(F)cc1F)c1cccc(=S)[nH]1
[1]
  IC50: 124 µM
[2]
  IC50: 90 µM
[3]
  IC50: 105 µM
[4]
  IC50: 106 µM

## O=C(OCCCc1ccccc1)c1cccc(=S)[nH]1
[1]
  IC50: 95 µM
[2]
  IC50: 100 µM
[3]
  IC50: 112 µM
[4]
  IC50: 85 µM

## O=C(OCc1ccc(-c2ccccc2)cc1)c1cccc(=S)[nH]1
[1]
  IC50: 119 µM
[2]
  IC50: 110 µM
[3]
  IC50: 150 µM
[4]
  IC50: 135 µM

## O=C(OCc1c(F)cccc1F)c1cccc(=O)[nH]1
[1]
  IC50: 35 µM
[2]
  IC50: 66 µM
[3]
  IC50: 60 µM
[4]
  IC50: 60 µM

## O=C(OC/C=C/c1ccccc1)c1cccc(=O)[nH]1
[1]
  IC50: 86 µM
[2]
  IC50: 90 µM
[3]
  IC50: 73 µM
[4]
  IC50: 70 µM

## c1ccc(CCn2nnc(Cc3cccnc3)n2)cc1
[1]
  IC50: > 150 µM
[2]
  IC50: > 150 µM
[3]
  IC50: > 150 µM
[4]
  IC50: > 150 µM

## O=C(OCc1ccccc1)c1cccc(=O)[nH]1
[1]
  IC50: 30 µM
[2]
  IC50: 65 µM
[3]
  IC50: 69 µM
[4]
  IC50: 69 µM

## O=C(OC1CCC1)c1cccc(S)n1
[1]
  IC50: 135 µM
[2]
  IC50: > 150 µM
[3]
  IC50: 137 µM
[4]
  IC50: > 150 µM

## CCCCCCn1cc(C2=NCCO2)nn1
[1]
  IC50: > 150 µM
[2]
  IC50: > 150 µM
[3]
  IC50: > 150 µM
[4]
  IC50: > 150 µM

## CCCCCCOC(=O)c1cccc(S)n1
[1]
  IC50: 115 µM
[2]
  IC50: 85 µM
[3]
  IC50: 109 µM
[4]
  IC50: 105 µM

## O=C(OCc1ccc(Oc2ccccc2)cc1)c1cccc(S)n1
[1]
  IC50: 114 µM
[2]
  IC50: 93 µM
[3]
  IC50: 110 µM
[4]
  IC50: 109 µM

## c1ccc(Cn2nnc(Cc3cccnc3)n2)cc1
[1]
  IC50: > 150 µM
[2]
  IC50: > 150 µM
[3]
  IC50: > 150 µM
[4]
  IC50: > 150 µM

## O=C(OCc1c(F)c(F)c(F)c(F)c1F)c1cccc(=O)[nH]1
[1]
  IC50: 19 µM
[2]
  IC50: 64 µM
[3]
  IC50: 69 µM
[4]
  IC50: 63 µM

## c1cncc(Cc2nnn[nH]2)c1
[1]
  IC50: > 150 µM
[2]
  IC50: 48 µM
[3]
  IC50: > 150 µM
[4]
  IC50: > 150 µM

## O=C(OCc1ccc(Cl)cc1)c1cccc(=O)[nH]1
[1]
  IC50: 26 µM
[2]
  IC50: 69 µM
[3]
  IC50: 68 µM
[4]
  IC50: 47 µM

## O=C(OCc1cccc(-c2ccccc2)c1)c1cccc(=S)[nH]1
[1]
  IC50: 75 µM
[2]
  IC50: 42 µM
[3]
  IC50: 50 µM
[4]
  IC50: 52 µM
